# B1: Thymidine kinase, cytosolic (Homo sapiens), P04183 (protein)
# chain: MSCINLPTVLPGSPSKTRGQIQVILGPMFSGKSTELMRRVRRFQIAQYKCLVIKYAKDTRYSSSFCTHDRNTMEALPACLLRDVAQEALGVAVIGIDEGQFFPDIVEFCEAMANAGKTVIVAALDGTFQRKPFGAILNLVPLAESVVKLTAVCMECFREAAYTKRLGTEKEVEVIGGADKYHSVCRLCYFKKASGQPAGPDNKENCPVPGKPGEAVAARKLFAPQQILQCSPAN
# Legend:
# Mus musculus [1] = assay: Compound was evaluated for its effect ofHSV -2 induced mortality in mice measured as survivors/total (%) at the dose of 25 mg/kg per day; 0/10; assay type: functional
# Outline: (§1)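 Female Swiss mice, 16–18 g, anesthetized and inoculated intracerebrally with 10 LD50 of HSV 2 (G strain), then randomized into groups of 8–12. Dosing was ip, b.i.d. for 5 consecutive days, starting 1 h postinfection. Mortality was followed for 21 days. P values were from the two-tailed Fisher exact test for survivors and the Gehan-Wilcoxon test for mean survival time.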
# Mus musculus [2] = assay: Compound was evaluated for its effect ofHSV -2 induced mortality in mice measured as survivors/total (%) at the dose of 50 mg/kg per day; 3/10; assay type: functional; outline: as §1
# Cavia porcellus [3] = species: Cavia porcellus; assay: Compound (5%) was evaluated for its effect on (no. of areas = 4)maximum score in HSV-1 cutaneous infection of guinea pig; expressed as maximum score; assay type: functional
# Mus musculus [4] = assay: Compound was evaluated for its effect ofHSV -2 induced mortality in mice measured as survivors/total (%) at the dose of 12.5 mg/kg per day; 2/10; assay type: functional; outline: as §1
# Mus musculus [5] = assay: Compound was evaluated for its effect on HSV -2 induced mortality in mice measured as mean survival time (MST) at the dose of 25 mg/kg per day; assay type: functional; outline: as §1
# Cavia porcellus [6] = species: Cavia porcellus; assay: Compound (5%) was evaluated for its effect on (no. of areas = 4) time to start healing in HSV-1 cutaneous infection of guinea pig; expressed as time to start healing; assay type: functional
# Mus musculus [7] = assay: Compound was evaluated for its effect on HSV -2 induced mortality in mice measured as mean survival time (MST) at the dose of 12.5 mg/kg per day; assay type: functional; outline: as §1
# Cavia porcellus [8] = species: Cavia porcellus; assay: Compound (5%) was evaluated for its effect on (no. of areas = 4)mean peak lesion score in HSV-1 cutaneous infection of guinea pig; expressed as mean peak lesion score; assay type: functional
# Mus musculus [9] = assay: Compound was evaluated for its effect on HSV -2 induced mortality in mice measured as mean survival time (MST) at the dose of 200 mg/kg per day; assay type: functional; outline: as §1
# Vero [10] = assay: Compound was evaluated for antiviral activity against Herpes simplex virus (HSV) -1 (BW) in Vero cell cultures; assay type: functional; settings: Chlorocebus sabaeus, read-out: ID50 (the source's name)
# Outline: (§2)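 Vero cell cultures were infected with HSV-1 strain BWˢ or HSV-2 strain MS. Antiviral activity was read by the dye-uptake method. The 50% inhibitory dose (ID50) was obtained by linear regression.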
# Mus musculus [11] = assay: Compound was evaluated for its effect on HSV -2 induced mortality in mice measured as survivors/total (%) at the dose of 200 mg/kg per day; 6/12; assay type: functional; outline: as §1
# Mus musculus [12] = assay: Compound was evaluated for its effect on HSV -2 induced mortality in mice measured as mean survival time (MST) at the dose of 100 mg/kg per day; assay type: functional; outline: as §1
# Mus musculus [13] = assay: Compound was evaluated for its effect on HSV -2 induced mortality in mice measured as mean survival time (MST) at the dose of 50 mg/kg per day; assay type: functional; outline: as §1
# Cavia porcellus [14] = species: Cavia porcellus; assay: Compound (5%) was evaluated for its effect on (no. of areas = 4) mean area under lesion score-day curve in HSV-1 cutaneous infection of guinea pig; expressed as mean area under lesion score-day curve; assay type: functional
# Vero [15] = assay: Compound was evaluated for antiviral activity against Herpes simplex virus (HSV) -2 (MS) in Vero cell cultures; assay type: functional; settings: Chlorocebus sabaeus, read-out: ID50 (the source's name); outline: as §2
# Mus musculus [16] = assay: Compound was evaluated for its effect ofHSV -2 induced mortality in mice measured as survivors/total (%) at the dose of 100 mg/kg per day; 5/10; assay type: functional; outline: as §1
# Cavia porcellus [17] = species: Cavia porcellus; assay: Compound (5%) was evaluated for its effect on (no. of areas = 3) time to start healing in HSV-1 cutaneous infection of guinea pig; expressed as time to start healing; assay type: functional
# Human alphaherpesvirus 1 = assay: Compound (5%) was evaluated for its effect on (no. of areas = 3)mean peak lesion score in HSV-1 cutaneous infection of guinea pig; expressed as mean peak lesion score; assay type: functional
# Cavia porcellus [18] = species: Cavia porcellus; assay: Compound (5%) was evaluated for its effect on (no. of areas = 3)maximum score in HSV-1 cutaneous infection of guinea pig; expressed as maximum score; assay type: functional
# Cavia porcellus [19] = species: Cavia porcellus; assay: Compound (5%) was evaluated for its effect on (no. of areas = 3) mean area under lesion score-day curve in HSV-1 cutaneous infection of guinea pig; expressed as mean area under lesion score-day curve; assay type: functional
# Mus musculus [20] = assay: Compound was evaluated for its effect of HSV -2 induced mortality in mice measured as survivors/total (%) at the dose of 25 mg/kg per day; 5/10; assay type: functional; outline: as §1
# Mus musculus [21] = assay: Compound was evaluated for its effect of HSV -2 induced mortality in mice measured as survivors/total (%) at the dose of 12.5 mg/kg per day; 2/10; assay type: functional; outline: as §1
# Cavia porcellus [22] = species: Cavia porcellus; assay: Compound (5%) was evaluated for its effect on (no. of areas =3) time to start healing in HSV-1 cutaneous infection of guinea pig; expressed as time to start healing; assay type: functional
# Mus musculus [23] = assay: Compound was evaluated for its effect of HSV -2 induced mortality in mice measured as survivors/total (%) at the dose of 50 mg/kg per day; 5/10; assay type: functional; outline: as §1
# Mus musculus [24] = assay: Compound was evaluated for its effect of HSV -2 induced mortality in mice measured as survivors/total (%) at the dose of 200 mg/kg per day; 6/10; assay type: functional; outline: as §1
# Mus musculus [25] = assay: Compound was evaluated for its effect of HSV -2 induced mortality in mice measured as survivors/total (%) at the dose of 100 mg/kg per day; 3/10; assay type: functional; outline: as §1
# Mus musculus [26] = assay: Compound was evaluated for its effect of HSV -2 induced mortality in mice measured as survivors/total (%) at the dose of 100 mg/kg per day; 3/8; assay type: functional; outline: as §1
# Mus musculus [27] = assay: Compound was evaluated for its effect of HSV -2 induced mortality in mice measured as survivors/total (%) at the dose of 25 mg/kg per day; 3/9; assay type: functional; outline: as §1
# Mus musculus [28] = assay: Compound was evaluated for its effect of HSV -2 induced mortality in mice measured as survivors/total (%) at the dose of 50 mg/kg per day; 4/10; assay type: functional; outline: as §1
# [29] = substrate: Cc1cn([C@@H]2O[C@H](CO)[C@@H](O)[C@@H]2F)c(=O)[nH]c1=O; settings: Chlorocebus sabaeus; Vero
# [30] = substrate: O=c1[nH]c(=O)n([C@@H]2O[C@H](CO)[C@@H](O)[C@@H]2F)cc1I; settings: Chlorocebus sabaeus; Vero
# [31] = substrate: NC1=NC(=O)C2N=CN(COCCO)C2=N1; settings: Chlorocebus sabaeus; Vero
Molecule,Activity (Cavia porcellus [3]) [days],MST (Mus musculus [5]) [days],Activity (Cavia porcellus [6]) [days],MST (Mus musculus [7]) [days],Activity (Cavia porcellus [8]),MST (Mus musculus [9]) [days],IC50 (Vero [10]) [µg/mL],MST (Mus musculus [12]) [days],MST (Mus musculus [13]) [days],Activity (Cavia porcellus [14]),IC50 (Vero [15]) [µg/mL],Activity (Cavia porcellus [18]) [days],Activity (Cavia porcellus [19]),Activity (Mus musculus [21]) [%],further results
CCc1cn([C@@H]2O[C@H](CO)[C@@H](O)[C@@H]2F)c(=O)[nH]c1=O,3,9,6.5,8,1.5,19,0.99,18,12,10,2.7,–,–,–,Activity (Mus musculus [1]): 0%; Activity (Mus musculus [2]): 3%; Activity (Mus musculus [4]): 2%; Activity (Mus musculus [11]): 6%; Activity (Mus musculus [16]): 5%
Cc1cn([C@@H]2O[C@H](CO)[C@@H](O)[C@@H]2F)c(=O)[nH]c1=O [5-METHYL-2'-FLUOROARAURACIL],–,–,–,–,–,–,1.3,–,–,–,0.13,2.67,2.7,–,Activity (Cavia porcellus [17]): 5.33 days; Activity (Human alphaherpesvirus 1): 0.75
O=c1[nH]c(=O)n([C@@H]2O[C@H](CO)[C@@H](O)[C@@H]2F)cc1I [FIALURIDINE],–,18,–,10,1,21,0.96,13,18,–,0.64,3,9.6,2,Activity (Mus musculus [20]): 5%; Activity (Cavia porcellus [22]): 4.67 days; Activity (Mus musculus [23]): 5%; Activity (Mus musculus [24]): 6%; Activity (Mus musculus [25]): 3%
NC1=NC(=O)C2N=CN(COCCO)C2=N1 (stereo not given),4,10,6.25,8,2.5,–,0.7,13,10,15.2,1.1,–,–,2,Activity (Mus musculus [26]): 3%; Activity (Mus musculus [27]): 3%; Activity (Mus musculus [28]): 4%
B1,–,–,–,–,–,–,–,–,–,–,–,–,–,–,Ki [29]: 60 µM; Ki [30]: 53 µM; Ki [31]: > 4920 µM
